High-throughput results from PubChem BioAssay.
PfGluPho inh: PfG6PD (Plasmodium falciparum) enzyme inhibition; PfGluPho enzyme, NADPH resazurin-diaphorase fluorescence; inhibition, % at 20 µM; actives 0.78% (n = 350,000);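 active = inhibition reaching at least a set limit at 20 µM in the primary screen, cut at about 59% in these data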;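 also: 0% = DMSO wells with substrate and 100% = DMSO wells lacking glucose-6-phosphate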
APJ antagonist: antagonists of human APJ apelin receptor; CHO-K1 APJ beta-arrestin complementation, luminescence; inhibition, % at 20 µM; actives 0.32% (n = 330,000);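 active = inhibition above about 40% at 20 µM, limit read from the data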;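 also: cells challenged with 10 nM apelin-13 agonist together with compound; plate controls were apelin-13 plus DMSO wells for no effect and DMSO wells lacking apelin-13 for full effect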
Beta2AR agonist: agonists of human beta-2 adrenergic receptor inducing internalization; P07550; Am2.2-beta2AR cells, FAP receptor internalization, flow cytometry; response, % (test concentration not listed); actives 0.43% (n = 340,000);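 active = response above a set limit, near 3 SD of response in nonfluorescent compounds, cut at about 42% in these data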
CXCR6 block: CXCR6 (human) receptor inhibition. inhibition, % at 20 µM. actives 0.36% (n = 360,000). CHO-K1 PathHunter CXCR6 beta-arrestin, luminescence; in the data active = inhibition above about 34%, passing the limit was not always enough;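 also: antagonist mode with CXCL16 agonist at 10 nM final; 0% = 10 nM CXCL16 with DMSO and 100% = unstimulated wells without agonist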
APJ ag: activates the human apelin receptor APJ | CHO-K1 APJ PathHunter beta-arrestin, luminescence; 0% DMSO wells, 100% apelin | activation, % at 20 µM | actives 0.11% (n = 330,000);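 active = activation more than six SD over the plate average, tested at 20 µM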;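 also: 0% = DMSO alone and 100% = apelin-13 at 10 nM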
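Assay system: engineered CHO-K1 APJ arrestin reporter cells; Amount: 1000 CHO-K1 reporter cells seeded per well; Dosing: one dose, 20 µM compound, 1% DMSO; Times: compound stimulation 90 min at 25 °C, detection 60 min; Measured by: luminescent beta-gal fragment complementation, chemiluminescent substrate; Read-out: APJ–arrestin association signal; Controls: DMSO vs Apelin-13 10 nM.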
CCR6 antag: antagonists of human CCR6 receptor. actives 0.49% (n = 340,000). inhibition, % at 20 µM. CHO-K1 CCR6 PathHunter beta-arrestin, luminescence, CCL20-stimulated. P51684;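 active = compounds whose inhibition of the agonist-driven luminescence signal at 20 µM reaches about 50%, limit read from the data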;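 also: cells stimulated with CCL20 at 14 nM final; plate controls were DMSO with CCL20 for no effect and DMSO without agonist for full effect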
Target sequence (P51684 whole entry, looked up): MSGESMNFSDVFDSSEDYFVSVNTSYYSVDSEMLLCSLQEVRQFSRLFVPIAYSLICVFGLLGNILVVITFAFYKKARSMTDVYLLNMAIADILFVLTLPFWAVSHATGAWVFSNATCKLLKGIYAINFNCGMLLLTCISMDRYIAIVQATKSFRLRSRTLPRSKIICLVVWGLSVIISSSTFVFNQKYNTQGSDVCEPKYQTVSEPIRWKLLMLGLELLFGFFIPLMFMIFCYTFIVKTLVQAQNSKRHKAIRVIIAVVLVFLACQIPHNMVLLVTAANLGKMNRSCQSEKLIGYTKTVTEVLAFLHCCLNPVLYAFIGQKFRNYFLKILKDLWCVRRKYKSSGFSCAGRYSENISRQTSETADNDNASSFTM
APJ ag conf: APJ receptor agonism confirmation; shares compounds with APJ ag; CHO-K1 APJ PathHunter beta-arrestin, luminescence; activation, % at 20 µM; actives 10% (n = 310); AID 2764;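 active = activation above 40%, taking the highest of four retests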;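 also: plate controls were DMSO wells for no effect and apelin-13 at 10 nM for full effect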
B2AR ag CP1: human beta-2 adrenergic receptor agonism, cherry pick; shares compounds with Beta2AR agonist; Am2.2-beta2AR cells, FAP surface receptor, flow cytometry; stronger effect = lower value; percent response (surface receptor), % at 10 µM; actives 25% (n = 1,100); AID 540358;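 active = surface receptor percent response at or below 58%, roughly 3 SD from nonfluorescent compounds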
B2AR FAP counter: counter-screen for beta-2AR agonists: fluorescence in Am2.2 cells; calls only at 10 µM; shares compounds with Beta2AR agonist; 1,100 tested, under 10 active; FAP fluorogen flow cytometry, fluorescence counterscreen; stronger effect = lower value;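 active = percent response below a set limit in fluorescence channel 1 and below 50% in channel 8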
PfG6PD confirm: confirmation of Plasmodium falciparum G6PD inhibitors | AID 504753 | recombinant PfGluPho, NADPH-diaphorase-resazurin fluorescence | shares compounds with PfGluPho inh | actives 34% (n = 2,400) | inhibition, % at 20 µM;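 active = inhibition of at least 50% at 20 µM in any single replicate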;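 also: 0% = DMSO with substrate and 100% = DMSO lacking glucose-6-phosphate substrate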
Diaph ctr 10uM: inhibits diaphorase or oxidizes, flagging false PfG6PD hits; actives 39% (n = 820); inhibition, % at 20 µM; diaphorase-coupled resazurin reduction, fluorescence, NADPH 10 uM; AID 504862; shares compounds with PfGluPho inh;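 active = average inhibition reaching 50% or more with the compound at 20 µM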;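 also: resorufin red fluorescence formed as diaphorase reduces resazurin using NADPH; 0% = DMSO with enzyme and 100% = DMSO without enzyme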
Diaphorase 30uM: counter-screen for P. falciparum G6PD inhibitors: diaphorase inhibitors, oxidizers; shares compounds with PfGluPho inh; Diaphorase/resazurin coupled assay, resorufin fluorescence, 30 uM NADPH; actives 29% (n = 820); AID 504863; inhibition, % at 20 µM;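 active = inhibition averaging 50% or more, tested at 20 µM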;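 also: 0% = DMSO with enzyme and 100% = DMSO wells lacking diaphorase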
Numbers without * were called inactive; i = inactive; x = not tested or not shown. Compounds with a hit are over-represented: about 1.7% of the library has one in this group of screens.

SMILES	PfGluPho inh	APJ antagonist	Beta2AR agonist	CXCR6 block	APJ ag	CCR6 antag	APJ ag conf	others
CN(CCOc1ccc(Cl)cc1)C(=O)c1cccc(S(=O)(=O)N2CCN(Cc3ccccc3)CC2)c1	6.4	x	-3.9	-2.3	x	2.1	x
Cc1ccc(NC(=S)NCC2CCN(C(C)c3ccccc3)C2)cc1 (stereo unspecified)	9.6	-12.4	5.3	6.4	-2.4	3.2	x
O=C(COC(=O)c1cc[n+]([O-])cc1)Nc1cccc(F)c1	-4.6	1.1	4.3	-11.2	-2.3	7.4	x
Cc1cc(C)n(C(=O)CCCCCCCC(=O)n2nc(C)cc2C)n1	2.3	-3.5	0.2	-2.1	0.2	17.4	x
COc1ccc(CC(=O)Nc2cccc(-c3nnc(-c4ccc(C)cc4)o3)c2)cc1OC	5.5	-14.2	49.5*	13.7	28.2*	21.4	23.6	B2AR ag CP1=107.2;B2AR FAP counter=i
CN(C)CCCN(C(=O)c1ccc([N+](=O)[O-])s1)c1nc2cc3c(cc2s1)OCCO3	29.7	-145.1	42.2*	-9.9	130.6*	-9.0	37.9	B2AR ag CP1=83.9;B2AR FAP counter=i
CC1=C/C(=N\OS(=O)(=O)c2ccccc2)C(C)=CC1=O	110.7*	-10.0	20.4	23.7	108.8*	42.8	86.5*	PfG6PD confirm=105.4*;Diaph ctr 10uM=97.6*;Diaphorase 30uM=102.9*
CCc1nnc(NC(=O)c2ccc3ccccc3n2)s1	9.5	10.8	-11.1	5.7	-4.1	5.3	x
O=C(Nc1ccc(N2CCN(C(=O)c3ccco3)CC2)c(Cl)c1)c1cc2ccccc2o1	89.8*	-45.3	27.3	-4.0	16.8*	-16.6	34.5	PfG6PD confirm=43.2*;Diaph ctr 10uM=47.2;Diaphorase 30uM=43.9
O=C(C1CCC(CNS(=O)(=O)c2cccs2)CC1)N1CCN(c2ccc(Cl)cc2)CC1 (stereo unspecified)	13.0	-40.2	7.4	-13.0	25.9*	-6.7	19.7
O=Cc1ccc(N2CCN(S(=O)(=O)c3ccc4c(c3)CC(=O)N4)CC2)cc1	x	x	x	-0.9	x	x	x
O=C(OCc1c(-c2ccccc2)ncc2ccccc12)c1ccco1	2.6	14.0	-9.6	15.7	-0.9	20.0	x
CC(=O)NCCc1ccc(S(=O)(=O)Nc2ccc3c(c2)OCCO3)cc1	-3.2	23.1	-0.1	-5.1	-0.1	4.2	x
O=C(Nc1cc(Cl)ccc1N1CCOCC1)c1ccc2c(c1)OCO2	16.1	x	x	2.4	x	x	x
Cc1cc(C(=O)O)ccc1-n1c(C)ccc1C	x	22.3	x	x	1.4	x	x
COc1ccccc1CNC(=O)COc1ccc(S(=O)(=O)N2CCOCC2)cc1C	6.8	1.8	-5.7	2.8	3.8	3.8	x
CC(CC(=O)N1CCN(c2cccc(Cl)c2)CC1)S(=O)(=O)c1ccc2c(c1)NC(=O)CO2 (stereo unspecified)	-7.9	-49.8	1.8	4.2	32.8*	-6.5	26.1
COc1cc(-c2cc(=O)c3c(O)c(OC)c(OC)c(O)c3o2)ccc1O	88.1*	-146.4	-10.0	-16.8	28.5*	1.1	3.7	PfG6PD confirm=82.1*;Diaph ctr 10uM=46.5;Diaphorase 30uM=24.8
O=C(Nc1ccccc1N1CCOCC1)c1ccc([N+](=O)[O-])s1	-6.1	-29.8	0.6	2.9	10.2*	9.2	27.3
CCOC(=O)C1=CCC(c2ccc(CC)cc2)N(S(=O)(=O)c2ccc(C)cc2)C1 (stereo unspecified)	x	x	x	10.6	x	x	x
